Test results published in ChEMBL document CHEMBL3864165, “Design, synthesis, and AChE inhibitory activity of new benzothiazole-piperazines” (Bioorg Med Chem Lett, 2016).

Legend:
[1] = target: Acetylcholinesterase (Electrophorus electricus) (UniProt O42275); experiment: Inhibition of electric eel AChE at 10^-7 M preincubated for 15 mins followed by acetylthiocholine iodide substrate addition measured for 5 mins by Ellman's spectrophotometric method relative to control
[2] = target: Acetylcholinesterase (Electrophorus electricus) (UniProt O42275); experiment: Inhibition of electric eel AChE at 10^-6 M preincubated for 15 mins followed by acetylthiocholine iodide substrate addition measured for 5 mins by Ellman's spectrophotometric method relative to control
[3] = target: T1, Acetylcholinesterase (Electrophorus electricus, UniProt O42275); experiment: Inhibition of electric eel AChE preincubated for 15 mins followed by acetylthiocholine iodide substrate addition measured for 5 mins by Ellman's spectrophotometric method
[4] = target: Acetylcholinesterase (Electrophorus electricus) (UniProt O42275); experiment: Inhibition of electric eel AChE at 10^-3 M preincubated for 15 mins followed by acetylthiocholine iodide substrate addition measured for 5 mins by Ellman's spectrophotometric method relative to control
[5] = target: Acetylcholinesterase (Electrophorus electricus) (UniProt O42275); experiment: Inhibition of electric eel AChE at 10^-4 M preincubated for 15 mins followed by acetylthiocholine iodide substrate addition measured for 5 mins by Ellman's spectrophotometric method relative to control
[6] = test system: Salmonella typhimurium; experiment: Genotoxicity in Salmonella typhimurium TA100 assessed as increase in number of revertants at 0.156 mg/ml in absence of aroclor-1254-induced Sprague-Dawley rat liver S9 fraction by Ames-MPF assay relative to control; assay type: toxicity, organism-based; conditions: salmonella enterica subsp. enterica serovar typhimurium
Summary of the method: (§1)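 Ames MPF microplate fluctuation format, run with and without S9 metabolic activation. The read-out is the count of positive (revertant) wells. A run is accepted only when positive controls give more than 25 positive wells and negative controls give fewer than eight.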

[7] = test system: Salmonella typhimurium; experiment: Genotoxicity in Salmonella typhimurium TA98 assessed as increase in number of revertants at 2.5 mg/ml in absence of aroclor-1254-induced Sprague-Dawley rat liver S9 fraction by Ames-MPF assay relative to control; assay type: toxicity, organism-based; conditions: salmonella enterica subsp. enterica serovar typhimurium; summary of the method: as §1
[8] = test system: Salmonella typhimurium; experiment: Genotoxicity in Salmonella typhimurium TA100 assessed as increase in number of revertants at 0.625 mg/ml in presence of aroclor-1254-induced Sprague-Dawley rat liver S9 fraction by Ames-MPF assay relative to control; assay type: toxicity, organism-based; conditions: salmonella enterica subsp. enterica serovar typhimurium; summary of the method: as §1
[9] = test system: Salmonella typhimurium; experiment: Genotoxicity in Salmonella typhimurium TA98 assessed as increase in number of revertants at 0.625 mg/ml in presence of aroclor-1254-induced Sprague-Dawley rat liver S9 fraction by Ames-MPF assay relative to control; assay type: toxicity, organism-based; conditions: salmonella enterica subsp. enterica serovar typhimurium; summary of the method: as §1
[10] = test system: Salmonella typhimurium; experiment: Genotoxicity in Salmonella typhimurium TA98 assessed as increase in number of revertants at 0.3125 mg/ml in absence of aroclor-1254-induced Sprague-Dawley rat liver S9 fraction by Ames-MPF assay relative to control; assay type: toxicity, organism-based; conditions: salmonella enterica subsp. enterica serovar typhimurium; summary of the method: as §1
[11] = test system: Salmonella typhimurium; experiment: Genotoxicity in Salmonella typhimurium TA100 assessed as increase in number of revertants at 5 mg/ml in absence of aroclor-1254-induced Sprague-Dawley rat liver S9 fraction by Ames-MPF assay relative to control; assay type: toxicity, organism-based; conditions: salmonella enterica subsp. enterica serovar typhimurium; summary of the method: as §1
[12] = test system: Salmonella typhimurium; experiment: Genotoxicity in Salmonella typhimurium TA98 assessed as increase in number of revertants at 0.625 mg/ml in absence of aroclor-1254-induced Sprague-Dawley rat liver S9 fraction by Ames-MPF assay relative to control; assay type: toxicity, organism-based; conditions: salmonella enterica subsp. enterica serovar typhimurium; summary of the method: as §1
[13] = test system: Salmonella typhimurium; experiment: Genotoxicity in Salmonella typhimurium TA100 assessed as increase in number of revertants at 0.156 mg/ml in presence of aroclor-1254-induced Sprague-Dawley rat liver S9 fraction by Ames-MPF assay relative to control; assay type: toxicity, organism-based; conditions: salmonella enterica subsp. enterica serovar typhimurium; summary of the method: as §1
[14] = test system: Salmonella typhimurium; experiment: Genotoxicity in Salmonella typhimurium TA98 assessed as increase in number of revertants at 2.5 mg/ml in presence of aroclor-1254-induced Sprague-Dawley rat liver S9 fraction by Ames-MPF assay relative to control; assay type: toxicity, organism-based; conditions: salmonella enterica subsp. enterica serovar typhimurium; summary of the method: as §1
[15] = test system: Salmonella typhimurium; experiment: Genotoxicity in Salmonella typhimurium TA100 assessed as increase in number of revertants at 1.25 mg/ml in absence of aroclor-1254-induced Sprague-Dawley rat liver S9 fraction by Ames-MPF assay relative to control; assay type: toxicity, organism-based; conditions: salmonella enterica subsp. enterica serovar typhimurium; summary of the method: as §1
[16] = test system: Salmonella typhimurium; experiment: Genotoxicity in Salmonella typhimurium TA98 assessed as increase in number of revertants at 0.3125 mg/ml in presence of aroclor-1254-induced Sprague-Dawley rat liver S9 fraction by Ames-MPF assay relative to control; assay type: toxicity, organism-based; conditions: salmonella enterica subsp. enterica serovar typhimurium; summary of the method: as §1
[17] = test system: Salmonella typhimurium; experiment: Genotoxicity in Salmonella typhimurium TA98 assessed as increase in number of revertants at 0.156 mg/ml in absence of aroclor-1254-induced Sprague-Dawley rat liver S9 fraction by Ames-MPF assay relative to control; assay type: toxicity, organism-based; conditions: salmonella enterica subsp. enterica serovar typhimurium; summary of the method: as §1
[18] = test system: Salmonella typhimurium; experiment: Genotoxicity in Salmonella typhimurium TA100 assessed as increase in number of revertants at 0.3125 mg/ml in presence of aroclor-1254-induced Sprague-Dawley rat liver S9 fraction by Ames-MPF assay relative to control; assay type: toxicity, organism-based; conditions: salmonella enterica subsp. enterica serovar typhimurium; summary of the method: as §1
[19] = target: T1, Acetylcholinesterase; experiment: Mixed-type inhibition of electric eel AChE preincubated for 15 mins followed by acetylthiocholine iodide substrate addition measured for 5 mins by Lineweaver-Burk plot analysis
Summary of the method: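 Substrate-velocity curves recorded with and without inhibitor, with initial velocities measured at acetylthiocholine (ATC) concentrations from 600 µM down to 18.75 µM. Data analysed as 1/V plots. Ki taken as the x-axis intercept of a secondary plot of 1/V versus inhibitor concentration.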

[20] = test system: Salmonella typhimurium; experiment: Genotoxicity in Salmonella typhimurium TA98 assessed as increase in number of revertants at 1.25 mg/ml in presence of aroclor-1254-induced Sprague-Dawley rat liver S9 fraction by Ames-MPF assay relative to control; assay type: toxicity, organism-based; conditions: salmonella enterica subsp. enterica serovar typhimurium; summary of the method: as §1
[21] = test system: Salmonella typhimurium; experiment: Genotoxicity in Salmonella typhimurium TA98 assessed as increase in number of revertants at 5 mg/ml in presence of aroclor-1254-induced Sprague-Dawley rat liver S9 fraction by Ames-MPF assay relative to control; assay type: toxicity, organism-based; conditions: salmonella enterica subsp. enterica serovar typhimurium; summary of the method: as §1
[22] = test system: Salmonella typhimurium; experiment: Genotoxicity in Salmonella typhimurium TA98 assessed as increase in number of revertants at 0.156 mg/ml in presence of aroclor-1254-induced Sprague-Dawley rat liver S9 fraction by Ames-MPF assay relative to control; assay type: toxicity, organism-based; conditions: salmonella enterica subsp. enterica serovar typhimurium; summary of the method: as §1
[23] = test system: Salmonella typhimurium; experiment: Genotoxicity in Salmonella typhimurium TA100 assessed as increase in number of revertants at 2.5 mg/ml in presence of aroclor-1254-induced Sprague-Dawley rat liver S9 fraction by Ames-MPF assay relative to control; assay type: toxicity, organism-based; conditions: salmonella enterica subsp. enterica serovar typhimurium; summary of the method: as §1
[24] = test system: Salmonella typhimurium; experiment: Genotoxicity in Salmonella typhimurium TA100 assessed as increase in number of revertants at 0.625 mg/ml in absence of aroclor-1254-induced Sprague-Dawley rat liver S9 fraction by Ames-MPF assay relative to control; assay type: toxicity, organism-based; conditions: salmonella enterica subsp. enterica serovar typhimurium; summary of the method: as §1
[25] = test system: Salmonella typhimurium; experiment: Genotoxicity in Salmonella typhimurium TA100 assessed as increase in number of revertants at 0.3125 mg/ml in absence of aroclor-1254-induced Sprague-Dawley rat liver S9 fraction by Ames-MPF assay relative to control; assay type: toxicity, organism-based; conditions: salmonella enterica subsp. enterica serovar typhimurium; summary of the method: as §1
[26] = test system: Salmonella typhimurium; experiment: Genotoxicity in Salmonella typhimurium TA98 assessed as increase in number of revertants at 5 mg/ml in absence of aroclor-1254-induced Sprague-Dawley rat liver S9 fraction by Ames-MPF assay relative to control; assay type: toxicity, organism-based; conditions: salmonella enterica subsp. enterica serovar typhimurium; summary of the method: as §1
[27] = test system: Salmonella typhimurium; experiment: Genotoxicity in Salmonella typhimurium TA100 assessed as increase in number of revertants at 2.5 mg/ml in absence of aroclor-1254-induced Sprague-Dawley rat liver S9 fraction by Ames-MPF assay relative to control; assay type: toxicity, organism-based; conditions: salmonella enterica subsp. enterica serovar typhimurium; summary of the method: as §1
[28] = test system: Salmonella typhimurium; experiment: Genotoxicity in Salmonella typhimurium TA100 assessed as increase in number of revertants at 5 mg/ml in presence of aroclor-1254-induced Sprague-Dawley rat liver S9 fraction by Ames-MPF assay relative to control; assay type: toxicity, organism-based; conditions: salmonella enterica subsp. enterica serovar typhimurium; summary of the method: as §1
[29] = test system: Salmonella typhimurium; experiment: Genotoxicity in Salmonella typhimurium TA100 assessed as increase in number of revertants at 1.25 mg/ml in presence of aroclor-1254-induced Sprague-Dawley rat liver S9 fraction by Ames-MPF assay relative to control; assay type: toxicity, organism-based; conditions: salmonella enterica subsp. enterica serovar typhimurium; summary of the method: as §1
[30] = test system: Salmonella typhimurium; experiment: Genotoxicity in Salmonella typhimurium TA98 assessed as increase in number of revertants at 1.25 mg/ml in absence of aroclor-1254-induced Sprague-Dawley rat liver S9 fraction by Ames-MPF assay relative to control; assay type: toxicity, organism-based; conditions: salmonella enterica subsp. enterica serovar typhimurium; summary of the method: as §1
[31] = Ratio of compound IC50 to donepezil IC50 for mouse NIH/3T3 cells; assay type: ADME, cell-based; conditions: read-out: Ratio IC50
[32] = Cytotoxicity against mouse NIH/3T3 cells after 24 hrs by MTT assay; conditions: NIH/3T3 cells

T1 sequence (O42275 whole entry): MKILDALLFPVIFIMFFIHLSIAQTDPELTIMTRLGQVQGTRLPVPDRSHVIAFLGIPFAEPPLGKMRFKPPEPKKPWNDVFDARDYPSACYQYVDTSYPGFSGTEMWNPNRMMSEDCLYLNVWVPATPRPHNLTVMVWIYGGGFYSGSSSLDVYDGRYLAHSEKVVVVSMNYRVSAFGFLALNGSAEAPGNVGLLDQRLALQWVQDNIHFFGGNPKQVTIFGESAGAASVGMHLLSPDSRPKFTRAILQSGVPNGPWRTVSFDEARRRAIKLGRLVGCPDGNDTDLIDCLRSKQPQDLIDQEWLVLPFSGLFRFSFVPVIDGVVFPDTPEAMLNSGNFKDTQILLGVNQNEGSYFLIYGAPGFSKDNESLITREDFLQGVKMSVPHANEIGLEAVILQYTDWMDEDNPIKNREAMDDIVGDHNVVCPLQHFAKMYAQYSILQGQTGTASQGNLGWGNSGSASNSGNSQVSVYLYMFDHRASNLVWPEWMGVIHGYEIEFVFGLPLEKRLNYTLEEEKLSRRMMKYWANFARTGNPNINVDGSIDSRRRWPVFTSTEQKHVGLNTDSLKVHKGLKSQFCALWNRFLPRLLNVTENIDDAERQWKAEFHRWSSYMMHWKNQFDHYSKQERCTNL
Acetylcholinesterase (Electrophorus electricus), sequence (O42275 24-633 limits assumed): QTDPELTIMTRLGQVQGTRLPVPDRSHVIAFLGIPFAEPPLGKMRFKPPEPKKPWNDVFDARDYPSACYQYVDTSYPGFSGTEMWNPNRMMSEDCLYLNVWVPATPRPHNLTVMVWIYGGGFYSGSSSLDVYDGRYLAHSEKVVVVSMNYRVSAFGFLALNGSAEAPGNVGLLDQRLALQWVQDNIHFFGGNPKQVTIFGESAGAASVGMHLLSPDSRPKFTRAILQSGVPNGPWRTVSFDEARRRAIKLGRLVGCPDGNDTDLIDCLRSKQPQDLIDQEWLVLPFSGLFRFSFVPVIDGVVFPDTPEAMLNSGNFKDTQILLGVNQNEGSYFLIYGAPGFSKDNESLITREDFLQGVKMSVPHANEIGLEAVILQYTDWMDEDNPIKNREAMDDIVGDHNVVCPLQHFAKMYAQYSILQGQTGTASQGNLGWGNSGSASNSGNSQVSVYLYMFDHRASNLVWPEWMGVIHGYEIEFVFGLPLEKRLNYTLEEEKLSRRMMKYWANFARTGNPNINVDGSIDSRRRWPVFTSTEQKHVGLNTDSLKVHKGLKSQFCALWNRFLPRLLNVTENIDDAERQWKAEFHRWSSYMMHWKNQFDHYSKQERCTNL

SMILES: COc1ccc2nc(NC(=O)CN3CCN(CCCN(C)C)CC3)sc2c1
- inhibition [1]: > 50%
- inhibition [2]: > 50%
- IC50 [3]: 0.117 µM

SMILES: COc1ccc2nc(NC(=O)CN3CCN(Cc4ccc(C)cc4)CC3)sc2c1
- inhibition [2]: > 50%
- IC50 [3]: 0.326 µM

SMILES: COc1ccc2nc(NC(=O)CN3CCN(Cc4ccc(F)cc4)CC3)sc2c1
- inhibition [2]: > 50%
- IC50 [3]: 0.244 µM

SMILES: COc1ccc2nc(NC(=O)CN3CCN(CCN(C)C)CC3)sc2c1
- inhibition [1]: > 50%
- inhibition [2]: > 50%
- IC50 [3]: 0.0946 µM

SMILES: COc1cc2nc(NC(=O)CN3CCN(Cc4ccc(F)cc4)CC3)sc2cc1OC
- inhibition [2]: > 50%
- IC50 [3]: 0.175 µM

SMILES: COc1cc2nc(NC(=O)CN3CCN(Cc4ccc(C)cc4)CC3)sc2cc1OC
- inhibition [2]: > 50%
- IC50 [3]: 0.215 µM

SMILES: COc1ccc2nc(NC(=O)CN3CCN(Cc4ccc(Cl)cc4)CC3)sc2c1
- inhibition [4]: > 95%
- inhibition [5]: 90%
- inhibition [2]: > 50%
- IC50 [3]: 0.22 µM

SMILES: COc1cc2nc(NC(=O)CN3CCN(CCN(C)C)CC3)sc2cc1OC
- fold change (FC) [6]: 0.66
- fold change (FC) [7]: 0.33
- fold change (FC) [8]: 0.55
- fold change (FC) [9]: 0.97
- fold change (FC) [10]: 1.14
- fold change (FC) [11]: 0
- fold change (FC) [12]: 1.03
- fold change (FC) [13]: 0.78
- fold change (FC) [14]: 0
- fold change (FC) [15]: 0.27
- fold change (FC) [16]: 0.65
- fold change (FC) [17]: 0.87
- fold change (FC) [18]: 0.55
- Ki [19]: 0.11 µM
- fold change (FC) [20]: 0.43
- inhibition [4]: > 95%
- inhibition [1]: > 50%
- fold change (FC) [21]: 0
- inhibition [5]: 90%
- fold change (FC) [22]: 0.22
- fold change (FC) [23]: 0.55
- fold change (FC) [24]: 0.27
- fold change (FC) [25]: 0.49
- fold change (FC) [26]: 0.11
- fold change (FC) [27]: 0
- inhibition [2]: > 50%
- fold change (FC) [28]: 0.47
- fold change (FC) [29]: 1.09
- fold change (FC) [30]: 0.33
- IC50 [3]: 0.0462 µM
- selectivity ratio [31]: 3
- IC50 at 24 h [32]: > 1000 µM
